RAD54 branch = inhibitors of human RAD54 branch migration, primary screen, biochemical, fluorescence, single point; DNA repair and recombination protein RAD54-like (Homo sapiens), Q92698; RAD54 Holliday junction branch migration, FAM/BHQ fluorescence; inhibition, % at 10.4 µM; 360,000 tested, 0.14% active;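 active = mean normalized replicate activity at least 40 and at least half of replicates scoring 40 or more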;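 also: 0% = median of neutral control wells and 100% = median of positive control wells; inhibitors cause a drop in the FAM fluorescence signal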
PvdQ inh = P. aeruginosa PvdQ acylase inhibitors, primary screen, biochemical, fluorescence, plate reader and imaging, single point; PvdQ acylase [Pseudomonas aeruginosa LESB58]; purified PvdQ acylase; inhibition, % at 10 µM; 340,000 tested, 0.063% active; AID 488965, 2010; in the data active = inhibition above about 30%, passing the limit was not always enough;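 also: 0% = vehicle neutral wells and 100% = reference inhibitor wells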
IMP-1 inh-1 = IMP-1 metallo-beta-lactamase inhibitors, primary screen, biochemical, epi-absorbance readout, Pseudomonas aeruginosa enzyme; 290,000 tested, 0.45% active; purified IMP-1, nitrocefin hydrolysis, epi-absorbance fluorescence; inhibition, % at 5.6 µM;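 active = inhibition above the mean plus 3 SD of all compounds in the same screening run, cut at about 4.5% in these data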;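 also: 0% = IMP-1 with DMSO and 100% = DMSO wells lacking enzyme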
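System: purified recombinant IMP-1 beta-lactamase. Medium: Zinc- and detergent-supplemented HEPES buffer, pH 7.1. Compound: one 5.6 µM dose […]. Schedule: 15 min preincubation plus 25 min reaction at 25 °C. Technique: Epi-absorbance fluorescence, 480 nm excitation, 530 nm emission.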
DNA FID counter = compounds displacing fluorescent DNA intercalator, primary screen, artefact control for HCV NS3 helicase inhibitor project, biochemical, FID fluorescence; inhibition, % at 7.9 µM; DNA fluorescent intercalator displacement; 290,000 tested, 0.17% active; AID 1845, 2009; in the data active = inhibition above about 37%;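 also: 0% = vehicle and 100% = reference compound; higher means more ethidium bromide displaced from hairpin DNA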
VIM-2 inhibitor = VIM-2 metallo-beta-lactamase inhibitors, primary screen, biochemical, epi-absorbance readout, Pseudomonas aeruginosa enzyme; purified VIM-2, nitrocefin hydrolysis, epi-absorbance fluorescence; inhibition, % at 5.6 µM; 290,000 tested, 0.89% active;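 active = inhibition above the mean of all tested compounds plus 3 SD, cutoff set per screening run, cut at about 7.5% in these data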;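 also: red hydrolysis product quenches plate fluorescence so inhibitors raise well fluorescence; 0% = enzyme with DMSO and 100% = DMSO without enzyme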
IMP-1 inh-2 = IMP-1 metallo-beta-lactamase inhibitors, confirmation, selectivity assay for selective VIM-2 inhibitor project, biochemical, epi-absorbance readout, triplicate; AID 1856, 2009; inhibition, % at 5.6 µM; 1,300 tested, under 10 active; purified IMP-1, nitrocefin hydrolysis, epi-absorbance fluorescence; shares compounds with VIM-2 inhibitor; call rule not given here;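 also: 0% = enzyme with vehicle and 100% = vehicle without enzyme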
VIM-2 FRET inh = VIM-2 inhibitors in FRET format, confirmation, artefact control for selective VIM-2 inhibitor project, biochemical, epi-absorbance artifact exclusion; shares compounds with VIM-2 inhibitor; purified VIM-2, CCF2 FRET substrate hydrolysis; inhibition, % at 5.6 µM; 1,300 tested, 23% active; AID 1857, 2009;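 active = inhibition above the mean of all tested compounds plus 3 SD, cut at about 19% in these data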;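 also: 0% = VIM-2 plus DMSO and 100% = no enzyme wells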
TEM-1 counter = TEM-1 serine beta-lactamase inhibitors, counter-screen for VIM-2 inhibitor project, biochemical, epi-absorbance, HTS; inhibition, % at 5.6 µM; Purified TEM-1, nitrocefin hydrolysis, epi-absorbance fluorescence; 1,300 tested, 3% active; AID 1866, 2009; shares compounds with VIM-2 inhibitor;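 active = inhibition above that campaign's mean inhibition plus 3 SD, cut at about 0.46% in these data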;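 also: 0% = TEM-1 with DMSO and 100% = TEM-1 with 100 µM potassium clavulanate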
Target sequence (P62593 whole entry, looked up): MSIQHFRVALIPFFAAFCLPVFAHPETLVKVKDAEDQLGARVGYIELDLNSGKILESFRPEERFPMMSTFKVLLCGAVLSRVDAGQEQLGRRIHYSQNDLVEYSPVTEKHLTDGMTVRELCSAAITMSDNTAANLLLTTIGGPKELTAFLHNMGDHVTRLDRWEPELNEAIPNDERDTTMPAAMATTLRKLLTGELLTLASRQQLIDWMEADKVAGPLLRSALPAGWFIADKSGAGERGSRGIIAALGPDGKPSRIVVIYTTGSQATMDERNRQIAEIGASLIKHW
VIM-2 confirm 2 = VIM-2 metallo-beta-lactamase inhibitors, confirmation, biochemical, epi-absorbance, hits shared with IMP-1 screen | inhibition, % at 5.6 µM | 1,300 tested, 96% active | shares compounds with VIM-2 inhibitor | AID 2187, 2009 | purified VIM-2, nitrocefin hydrolysis;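 active = inhibition of the VIM-2 beta-lactamase enzyme above about 11% from the earlier first-round screen, limit read from the data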;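 also: 0% = VIM-2 with DMSO and 100% = buffer wells without enzyme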
* marks the source's active call; other numbers are inactive results; u = inconclusive; x = no result given. Compounds with a hit are over-represented: about 1% of the library has one in this group of screens.

SMILES	RAD54 branch	PvdQ inh	IMP-1 inh-1	DNA FID counter	VIM-2 inhibitor	IMP-1 inh-2	VIM-2 FRET inh	TEM-1 counter	VIM-2 confirm 2
CN(/N=C/c1cc([N+](=O)[O-])ccc1O)c1ccccc1	x	-2	-3	0	-2	x	x	x	x
CC(=O)N1CCN(c2ccc(NC(=O)c3ccc4c(c3)OCCO4)cc2)CC1	x	12	0	-9	-2	x	x	x	x
Cn1nc(-c2ccc(N3CCN(CCO)CC3)c([N+](=O)[O-])c2)c2ccccc2c1=O	x	-8	-3	6	82*	-3	-1	-7	89*
C[C@@H]1CN([C@H](C)CO)S(=O)(=O)c2ccc(-c3ccc(C(=O)N(C)C)cc3)cc2O[C@@H]1CN(C)C(=O)C1CCC1	-1	x	x	x	x	x	x	x	x
COC(=O)c1oc2nc(C)cc(C)c2c1N	15	-8	4	-6	15*	-3	0	-6	14*
Cc1c(OCC(=O)NCCCN2CCCC2=O)ccc2c3c(c(=O)oc12)CCC3	5	-3	-4	-43	23*	-2	6	-10	29*
CN1CCN(c2ccc(Nc3ccnc4cc(Cl)ccc34)cc2)CC1	53*	-16	2	83*	87*	-2	-10	-6	88*
C[C@@H]1CN([C@@H](C)CO)C(=O)Cc2cc(NS(=O)(=O)c3ccc(F)cc3)ccc2O[C@H]1CN(C)C(=O)Nc1ccccc1	3	x	x	x	x	x	x	x	x
COc1ccc(S(=O)(=O)N(C)C[C@H]2OCCCC[C@@H](C)Oc3ccc(NC(=O)CCCN(C)C)cc3C(=O)N([C@@H](C)CO)C[C@@H]2C)cc1	3	x	x	x	x	x	x	x	x
S=c1[nH]nc(-c2ccn[nH]2)n1-c1ccccc1Cl	x	11	-4	-3	17*	-3	34*	-4	22*
C[C@@H]1CN([C@@H](C)CO)C(=O)c2cccc(NC(=O)Nc3ccc(F)cc3)c2O[C@H]1CN(C)C(=O)Nc1ccc2c(c1)OCO2	-1	x	x	x	x	x	x	x	x
CN(C)CCCNc1c2c(nc3cc(-c4cccc(F)c4)nn13)CCC2	1	-11	1	22	13*	0	-5	-5	27*
CN(CCO)c1ccc(-c2nn(C)c(=O)c3ccccc23)cc1[N+](=O)[O-]	x	1	-4	-3	17*	-4	-1	-8	41*
CC(=O)NCCn1c(SCC(=O)c2ccccc2)nc2ccccc2c1=O	10	-14	-2	-23	14*	-2	24*	-4	20*
Cc1c(Br)c(O)c(Br)c(O)c1/C=N/n1c(-c2ccccc2)n[nH]c1=S	-10	u	-2	-8	19*	-3	26*	-7	27*
C=CCn1c(=O)n2ncnc2c2c3c(sc21)CCCC3	x	-20	-1	-11	15*	-3	5	-6	39*
C[C@H](CO)N1C[C@H](C)[C@@H](CN(C)C(=O)c2ccc(F)cc2)Oc2ncc(-c3ccc(F)cc3)cc2C1=O	14	x	x	x	x	x	x	x	x
COc1ccc(-c2csc3nc(C(C)C)oc(=O)c23)cc1OC	-8	-14	0	-12	-1	x	x	x	x
CCOC(=O)CC1C(=O)NCCN1C(=O)c1cc2c(=O)n3cccc(C)c3nc2s1 (stereo not given)	0	-1	-5	-18	14*	-3	-6	-3	26*
Cc1ccccc1S(=O)(=O)N1C[C@H]2[C@@H](c3ccccc31)[C@@H](CO)N2C(=O)CC1CC1	9	x	x	x	x	x	x	x	x
Oc1ccc(/C=N/n2c(-c3ccccc3)n[nH]c2=S)cc1Br	6	-9	-4	-12	8	x	x	x	x
O=C(CSc1nnc(-c2cccs2)n1CC1CCCO1)c1cc2ccccc2o1 (stereo not given)	-8	-10	-2	-24	14*	-4	31*	-9	17*
CCOc1ccc(C(=O)Nc2ccc(N3CCN(C(=O)c4ccco4)CC3)cc2)cc1Br	8	3	x	x	x	x	x	x	x
Cc1ccc(-c2n[nH]c(=S)n2/N=C/c2ccc(C(=O)O)cc2)cc1	2	-10	-4	-12	18*	-4	35*	-7	23*
c1cn(CCCNc2ncnc3sc4c(c23)CCC4)cn1	1	0	-2	1	28*	-3	-10	-8	56*
SMILES	RAD54 branch	PvdQ inh	IMP-1 inh-1	DNA FID counter	VIM-2 inhibitor	IMP-1 inh-2	VIM-2 FRET inh	TEM-1 counter	VIM-2 confirm 2
Cc1nn2c3ccccc3nc2c2ccccc12	19	-16	-1	-4	13*	-3	-10	-3	27*
C[C@H](CO)N1C[C@H](C)[C@@H](CN(C)Cc2ccncc2)Oc2c(NC(=O)c3cnccn3)cccc2C1=O	-7	x	x	x	x	x	x	x	x
COc1ccc(C2C(C(=O)c3cccs3)=C(O)C(=O)N2c2cccc(C)n2)cc1 (stereo not given)	x	-8	-4	-41	-1	x	x	x	x
Cc1c(OCC(=O)NCC(O)c2ccccc2)ccc2c3c(c(=O)oc12)CCC3 (stereo not given)	5	3	0	-33	20*	-3	-4	-9	28*
O=C(Nc1ccc2c(c1)[C@H]1C[C@@H](CC(=O)N3CCCCC3)O[C@@H](CO)[C@H]1O2)c1ccc2c(c1)OCO2	10	x	x	x	x	x	x	x	x
Cc1nc(N=C(N)N)nc2ccccc12	x	1	-1	3	0	x	x	x	x
CCCc1cc(=O)oc2cc(C)cc(OC(C)C(=O)NCCCn3ccnc3)c12 (stereo not given)	-1	-25	-3	-6	18*	-2	-10	-2	28*
O=C(C[C@H]1C[C@H]2c3cc(NS(=O)(=O)c4ccc(F)cc4)ccc3O[C@H]2[C@@H](CO)O1)N1CCCCC1	2	x	x	x	x	x	x	x	x
CC(C)NC(=O)Nc1ccc2c(c1)C(=O)N([C@H](C)CO)C[C@@H](C)[C@H](CN(C)C(=O)Nc1ccc(F)cc1)OCCCC[C@@H](C)O2	-3	x	x	x	x	x	x	x	x
Cc1cc(NCCCn2ccnc2)n2ncc(-c3ccc(Cl)cc3)c2n1	7	0	-1	17	35*	-2	-22	-6	50*
C[C@H](CO)N1C[C@H](C)[C@H](CN(C)S(=O)(=O)c2ccccc2F)Oc2ncc(C#Cc3ccccc3F)cc2C1=O	-5	x	x	x	x	x	x	x	x

Screening data: PubChem BioAssay, several laboratories
